pIC50: −log10 of the molar value.
Tests used:
[1] = tested on: multiple cell lines (H650, H1155, H23); assay: relative cell counts after treatment with selective inhibitors; format: cell-based; settings: 72 h
How it was run: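 Cells were treated 72 h with test inhibitors at 1.5 μM (20 μM for FMK and SL0101), diluted from 10 mM DMSO stocks in complete RPMI. Viable cells were counted in triplicate by trypan blue exclusion on a hemocytometer. Data are biological triplicates each in technical triplicate, reported as median ± SD relative counts.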

ALK = ALK (Homo sapiens, UniProt Q9UM73); assay: in vitro kinase assay; format: biochemical
How it was run: (§1)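 Biochemical kinase IC50s were determined by two contract providers. One used a 10-dose 3-fold serial dilution from 20 μM and the other a 9-dose 3-fold dilution from 20 μM, each in technical duplicate. Reported values are the mean of the combined datasets.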

EML4-ALK = EML4-ALK (Homo sapiens, UniProt Q9HC35+Q9UM73); assay: c-ceritinib pulldown; format: binding; settings: immobilized compound, cell lysate
H1155 cells [2] = assay: apoptosis by cleaved caspase 3/7 and PARP1; format: cell-based; settings: for apoptosis, single drug: single drug treatment
H1155 cells [3] = assay: cell viability, combination of inhibitors with paclitaxel; format: cell-based
FAK1 and RSK1/2 = assay: c-ceritinib pulldown competition with free ceritinib; format: binding; settings: 20 μM unmodified ceritinib, H650 cell lysate
[4] = tested on: NSCLC cell lines (KRAS-mutant H650, H1155 and H23 cells); assay: phenotypic drug screen, cell viability; format: cell-based; settings: 72 h, 2.5 μM; ALK-negative lines
How it was run: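 Phenotypic screen: 240 compounds were tested across 20 NSCLC cell lines, seeded 1000 cells/well in 384-well plates and treated 24 h later. Compounds were diluted from 10 mM DMSO stocks in complete RPMI to final 0.5 μM and 2.5 μM for 72 h in biological duplicate. Viability was read by CellTiter-Glo luminescence and profiles were grouped by unsupervised hierarchical clustering.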

H460 cells [5] = assay: cell viability, combination with paclitaxel; format: cell-based
[6] = tested on: NRAS-mutant H1299 LCLC cells; assay: cell viability, combination with paclitaxel; format: cell-based
[7] = tested on: ALK-negative NSCLC cell lines (most sensitive cells); assay: CellTiter-Glo cell viability, dose-response curves; format: cell-based
H650 and H1155 cells = assay: cell viability, combination with paclitaxel; format: cell-based; settings: 72 h
How it was run: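 Cells were plated at 1000 cells/well in 384-well format and dosed 24 h later with test compound alone or with the partner agent, each diluted in culture medium. After 72 h, viability was read by CellTiter-Glo luminescence (n = 3). Dose-response curves were fitted, and combination effects were scored by the Bliss model or by the Chou-Talalay combination index.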

[8] = target: RSK1/2 C-terminal kinase domain (CTKD); assay: cross-competition pulldown with NTKD or CTKD inhibitors; format: binding; settings: H650 lysate ± 20 μM BI-D1870 or FMK
[9] = patient plasma; cited from earlier work
[10] = tested on: phosphorylation of YB1 at S102; assay: Immunoblot, YB1 phosphorylation; format: cell-based; settings: 3 h treatment
How it was run: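 YB1 phosphorylation was read by immunoblot after 3 h treatment: FMK 20 μM, OSI-906 1.5 μM, PF-573228 1.5 μM. Lysis was in NP40/Tris pH 7.5/glycerol/MgCl₂/NaCl buffer with phosphatase and protease inhibitors. Detection used HRP-conjugated anti-rabbit or anti-mouse secondaries.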

[11] = tested on: ERK phosphorylation in H23 cells; assay: Western blot, ERK phosphorylation; format: cell-based; settings: 3 h
How it was run: (§2)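 H23 cells were treated for 3 h with test compounds: FMK at 20 μM, OSI-906 and PF-573228 at 1.5 μM. Target phosphorylation and downstream signals were read by western blot with HRP-conjugated secondary antibodies; n = 3.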

FER = FER (Homo sapiens, UniProt P16591); assay: in vitro kinase assay; format: biochemical
[12] = tested on: AKT phosphorylation in H23 cells; assay: Western blot, AKT phosphorylation; format: cell-based; settings: 3 h
How it was run: as §2

[13] = tested on: RSK1/2 S380/S386 autophosphorylation in H23 cells; assay: Western blot, RSK1/2 autophosphorylation; format: cell-based; settings: 3 h
How it was run: as §2

NSCLC cells = assay: cell cycle analysis by flow cytometry; format: cell-based
How it was run: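 Cell cycle: after incubation, cells were harvested, fixed in 70% cold ethanol and held at −20°C. They were then washed in PBS and stained with 1 μg/mL DAPI in 0.1% Triton X-100/PBS. DNA content was measured by flow cytometry and cell-cycle phases were modelled from the histograms.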

[14] = tested on: phosphorylation of RPS6 at S235/236; assay: Immunoblot, RPS6 phosphorylation; format: cell-based
[15] = tested on: PDX tumor models with high pFAK1 staining (PDX1, PDX2, PDX3); assay: ex vivo soft-agar 3D clonogenic assay, combination with paclitaxel; format: cell-based; settings: particularly at low drug concentrations
H460 cells [16] = assay: clonogenic assay, combination with paclitaxel; format: cell-based; settings: 7 days
AMPKα1 = AMPKα1 (Homo sapiens, UniProt Q13131); assay: in vitro kinase assay; format: biochemical
How it was run: as §1

mTOR = mTOR (Homo sapiens, UniProt P42345); assay: in vitro kinase assay; format: biochemical; settings: at 1.5 μM
[17] = tested on: autophosphorylation of FAK1 in H23 cells; assay: Western blot, FAK1 autophosphorylation; format: cell-based; settings: 3 h
How it was run: as §2

ERK1/2 = assay: in vitro kinase assay; format: biochemical; settings: at 1.5 μM

Sequence of AMPKα1 (Q13131 whole entry): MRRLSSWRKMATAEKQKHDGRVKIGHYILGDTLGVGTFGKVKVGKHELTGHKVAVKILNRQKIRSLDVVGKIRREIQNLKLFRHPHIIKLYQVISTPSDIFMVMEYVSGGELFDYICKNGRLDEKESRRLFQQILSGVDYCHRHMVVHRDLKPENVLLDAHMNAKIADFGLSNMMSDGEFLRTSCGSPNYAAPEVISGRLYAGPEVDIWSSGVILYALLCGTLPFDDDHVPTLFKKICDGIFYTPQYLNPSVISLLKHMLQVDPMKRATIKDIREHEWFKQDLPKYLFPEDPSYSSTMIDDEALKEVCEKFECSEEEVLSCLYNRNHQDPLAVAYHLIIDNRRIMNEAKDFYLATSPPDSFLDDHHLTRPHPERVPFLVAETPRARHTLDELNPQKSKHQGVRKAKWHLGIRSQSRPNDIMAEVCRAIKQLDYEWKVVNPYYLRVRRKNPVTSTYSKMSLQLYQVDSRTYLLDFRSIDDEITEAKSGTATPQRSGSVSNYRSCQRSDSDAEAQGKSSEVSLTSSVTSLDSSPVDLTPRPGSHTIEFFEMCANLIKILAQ
Sequence of AMPKα1 (Q9Y478 whole entry partner): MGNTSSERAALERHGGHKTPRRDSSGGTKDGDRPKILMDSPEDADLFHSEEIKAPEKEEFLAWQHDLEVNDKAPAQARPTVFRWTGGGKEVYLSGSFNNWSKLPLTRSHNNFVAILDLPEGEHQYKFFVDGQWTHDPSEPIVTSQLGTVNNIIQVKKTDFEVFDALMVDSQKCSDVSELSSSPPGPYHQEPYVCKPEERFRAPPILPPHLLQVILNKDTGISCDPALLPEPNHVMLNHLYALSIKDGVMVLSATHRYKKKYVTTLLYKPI
Sequence of AMPKα1 (P54619 whole entry partner): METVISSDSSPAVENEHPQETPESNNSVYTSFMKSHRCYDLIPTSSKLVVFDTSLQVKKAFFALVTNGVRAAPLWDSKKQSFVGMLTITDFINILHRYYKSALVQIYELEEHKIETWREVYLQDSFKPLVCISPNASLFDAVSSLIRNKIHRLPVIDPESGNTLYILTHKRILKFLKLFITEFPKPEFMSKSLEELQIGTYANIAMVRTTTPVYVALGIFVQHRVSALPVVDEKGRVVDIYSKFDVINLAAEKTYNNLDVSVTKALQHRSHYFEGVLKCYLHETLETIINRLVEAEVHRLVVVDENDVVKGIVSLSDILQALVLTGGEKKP
Sequence of ALK (Q9UM73 19-1620): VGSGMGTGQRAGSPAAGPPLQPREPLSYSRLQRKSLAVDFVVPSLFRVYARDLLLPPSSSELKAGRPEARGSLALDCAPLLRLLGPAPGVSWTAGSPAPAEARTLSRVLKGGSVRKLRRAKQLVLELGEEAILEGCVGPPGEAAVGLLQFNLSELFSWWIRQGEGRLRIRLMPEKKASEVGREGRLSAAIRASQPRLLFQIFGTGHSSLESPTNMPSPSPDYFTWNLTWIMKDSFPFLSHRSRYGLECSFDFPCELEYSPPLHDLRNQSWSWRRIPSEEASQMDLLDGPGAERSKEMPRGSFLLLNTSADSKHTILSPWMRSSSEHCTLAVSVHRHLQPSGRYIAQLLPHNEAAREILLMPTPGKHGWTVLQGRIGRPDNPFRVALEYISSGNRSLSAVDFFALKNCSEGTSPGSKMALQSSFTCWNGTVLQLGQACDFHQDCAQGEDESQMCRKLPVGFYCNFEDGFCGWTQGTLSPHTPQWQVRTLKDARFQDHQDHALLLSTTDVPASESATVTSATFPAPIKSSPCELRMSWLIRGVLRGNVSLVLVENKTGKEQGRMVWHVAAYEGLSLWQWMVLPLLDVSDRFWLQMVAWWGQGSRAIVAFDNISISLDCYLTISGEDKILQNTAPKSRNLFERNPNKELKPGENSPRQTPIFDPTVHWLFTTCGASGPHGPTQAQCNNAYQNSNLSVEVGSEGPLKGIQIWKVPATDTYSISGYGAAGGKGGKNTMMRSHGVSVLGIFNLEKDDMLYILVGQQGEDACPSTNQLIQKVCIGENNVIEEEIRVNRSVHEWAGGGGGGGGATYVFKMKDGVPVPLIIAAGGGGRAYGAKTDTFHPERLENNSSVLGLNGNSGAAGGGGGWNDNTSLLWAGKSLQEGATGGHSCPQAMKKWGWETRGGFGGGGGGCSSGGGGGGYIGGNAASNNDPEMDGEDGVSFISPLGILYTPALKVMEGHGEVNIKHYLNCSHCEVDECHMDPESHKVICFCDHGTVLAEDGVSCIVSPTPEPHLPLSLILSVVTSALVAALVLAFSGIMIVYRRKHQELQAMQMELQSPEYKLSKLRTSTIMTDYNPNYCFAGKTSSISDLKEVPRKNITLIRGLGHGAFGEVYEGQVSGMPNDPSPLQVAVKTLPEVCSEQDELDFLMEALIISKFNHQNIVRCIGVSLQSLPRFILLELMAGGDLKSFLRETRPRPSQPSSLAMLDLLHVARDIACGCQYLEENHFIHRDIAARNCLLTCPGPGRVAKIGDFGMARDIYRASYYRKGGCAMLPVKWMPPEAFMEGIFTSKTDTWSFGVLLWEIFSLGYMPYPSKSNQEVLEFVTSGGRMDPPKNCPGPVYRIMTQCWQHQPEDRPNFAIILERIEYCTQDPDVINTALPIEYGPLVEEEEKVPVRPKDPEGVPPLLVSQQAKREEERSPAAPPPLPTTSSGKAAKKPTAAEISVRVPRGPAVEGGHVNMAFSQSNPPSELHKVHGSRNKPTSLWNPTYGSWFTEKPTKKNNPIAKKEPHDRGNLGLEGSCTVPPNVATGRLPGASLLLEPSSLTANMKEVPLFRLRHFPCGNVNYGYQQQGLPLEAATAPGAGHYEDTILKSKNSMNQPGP
Sequence of FER (P16591 whole entry): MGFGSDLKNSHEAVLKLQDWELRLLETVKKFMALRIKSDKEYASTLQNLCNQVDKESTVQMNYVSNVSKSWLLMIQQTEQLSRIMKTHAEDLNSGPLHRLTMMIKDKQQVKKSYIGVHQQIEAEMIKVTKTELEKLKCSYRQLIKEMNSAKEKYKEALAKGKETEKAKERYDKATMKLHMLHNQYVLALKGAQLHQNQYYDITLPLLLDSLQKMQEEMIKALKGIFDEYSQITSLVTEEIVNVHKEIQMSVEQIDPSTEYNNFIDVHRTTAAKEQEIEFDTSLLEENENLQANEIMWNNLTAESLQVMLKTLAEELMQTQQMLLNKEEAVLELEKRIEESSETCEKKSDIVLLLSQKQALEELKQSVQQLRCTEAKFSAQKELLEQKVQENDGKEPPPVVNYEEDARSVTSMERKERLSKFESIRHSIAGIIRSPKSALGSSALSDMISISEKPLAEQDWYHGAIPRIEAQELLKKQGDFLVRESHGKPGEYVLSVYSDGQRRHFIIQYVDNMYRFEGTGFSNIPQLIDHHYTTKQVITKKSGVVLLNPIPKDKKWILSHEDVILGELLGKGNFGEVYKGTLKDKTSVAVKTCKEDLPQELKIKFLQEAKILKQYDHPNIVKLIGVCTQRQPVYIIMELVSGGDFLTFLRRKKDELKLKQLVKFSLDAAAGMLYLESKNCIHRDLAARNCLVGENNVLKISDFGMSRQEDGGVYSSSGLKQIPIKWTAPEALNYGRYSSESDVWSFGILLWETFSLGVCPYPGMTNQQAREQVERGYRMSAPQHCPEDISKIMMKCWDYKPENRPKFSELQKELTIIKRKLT

CS(=O)(=O)c1cccc(CNc2nc(Nc3ccc4c(c3)CCC(=O)N4)ncc2C(F)(F)F)c1 [PF-573228]
effect on viability, single agent ([1]; 1.5 μM): little effect

Cc1cc(Nc2ncc(Cl)c(Nc3ccccc3S(=O)(=O)C(C)C)n2)c(OC(C)C)cc1C1CCN(CCCN)CC1 [c-ceritinib]
ALK inhibition (ALK): Activity was confirmed | binding of EML4-ALK (EML4-ALK): ability to bind

CC(=O)O[C@H]1C(=O)[C@@]2(C)[C@H]([C@H](OC(=O)c3ccccc3)[C@]3(O)C[C@H](OC(=O)[C@H](O)[C@@H](NC(=O)c4ccccc4)c4ccccc4)C(C)=C1C3(C)C)[C@]1(OC(C)=O)CO[C@@H]1C[C@@H]2O [paclitaxel]
apoptosis, single drug (H1155 cells [2]): no effect

CN(C)C(=O)c1cc2cnc(Nc3ccc(N4CCNCC4)cn3)nc2n1C1CCCC1 [ribociclib]
synergy with paclitaxel (H1155 cells [3]): did not exhibit synergy

C[C@]1(O)C[C@@H](c2nc(-c3ccc4ccc(-c5ccccc5)nc4c3)c3c(N)nccn32)C1 [OSI-906]
effect on viability, single agent ([1]; 1.5 μM): little effect

Cc1cc(Nc2ncc(Cl)c(Nc3ccccc3S(=O)(=O)C(C)C)n2)c(OC(C)C)cc1C1CCNCC1 [ceritinib, 5-Chloro-N2-(2-isopropoxy-5-methyl-4-(piperidin-4-yl)phenyl)-N4-(2-(isopropylsulfonyl)phenyl)pyrimidine-2,4-diamine]
competition from the affinity matrix (FAK1 and RSK1/2): competed away | activity in viability screen [4]: specific ALK-independent activity | synergy, CI values (H460 cells [5]): highly synergistic | response to combination [6]: strong response | pIC50 ([7]; 72 h, read-out: IC50, inhibition of viability): 5.70 to 6.00 | viability at 4 µM ([7]; read-out: Emax, viability): 0% | synergy, Bliss model of independence (H650 and H1155 cells): substantial synergy | kinase domain bound [8]: binds to the CTKD | clinical plasma concentrations [9]: 1.4 to 2.3 µM | effect on YB1 S102 phosphorylation [10]: inhibited | effect on ERK phosphorylation [11]: only minor effects | synergy with paclitaxel (H1155 cells [3]): pronounced synergy | apoptosis, combination (H1155 cells [2]; ceritinib combined with paclitaxel): significant increase in apoptosis | apoptosis, single drug (H1155 cells [2]): no effect | pIC50 (FER): 8.30 | effect on AKT phosphorylation [12]: reduced | effect on RSK1/2 S380/S386 autophosphorylation [13]: inhibited | cell cycle effect (NSCLC cells): G1 cell cycle arrest | effect on RPS6 S235/236 phosphorylation [14]: inhibited | synergy (Bliss), 3D ex vivo culture [15]: pronounced synergy | combination effect, clonogenic assay (H460 cells [16]): pronounced combination effects | pIC50 (AMPKα1): 5.60 | inhibition (mTOR): not significantly inhibited | effect on autophosphorylation of FAK1 [17]: reduced | inhibition (ERK1/2): not significantly inhibited

c1cc(-c2cnn3cc(-c4ccc(OCCN5CCCCC5)cc4)cnc23)ccn1 [compound C]
synergy with paclitaxel (H1155 cells [3]): did not synergize

CNC(=O)c1ccccc1Nc1nc(Nc2ccc3c(c2OC)CCC[C@H](N2CCN(CCO)CC2)C3)ncc1Cl [CEP-37440]
synergy with paclitaxel (H1155 cells [3]): strongly synergized

Cc1ccc(-c2c(C(=O)CF)n(CCCO)c3ncnc(N)c23)cc1 [FMK]
effect on viability, single agent ([1]; 20 μM): little effect

CC(=O)O[C@@H]1[C@@H](OC(C)=O)[C@@H](O)[C@H](Oc2c(-c3ccc(O)cc3)oc3cc(O)cc(O)c3c2=O)O[C@H]1C [SL0101]
effect on viability, single agent ([1]; 20 μM): little effect

Source: publication PMC5909815 (Nature chemical biology, 2017)
